The clearance is the rate of elimination divided by the concentration. Lower therefore signals inefficient removal.

This is an account of results in ChEMBL document CHEMBL3826935, “Synthesis and Pharmacology of (Pyridin-2-yl)methanol Derivatives as Novel and Selective Transient Receptor Potential Vanilloid 3 Antagonists” (J Med Chem, 2016).

Data set [1] concerns the target Sodium channel protein type 9 subunit alpha (Homo sapiens) (UniProt Q15858). Put plainly: Binding affinity to Nav1.7 (unknown origin) at 10 uM. In a few lines:
(§1)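 Selectivity screen at 10 µM across CEREP and internal target panels. Readout is percent binding, with 50% as the threshold.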

The target in data set [2] is Sodium channel protein type 10 subunit alpha (Homo sapiens) (UniProt Q9Y5Y9). As to the kind of experiment: Binding affinity to Nav1.8 (unknown origin) at 10 uM. An outline of the steps:
as §1

The target in data set [3] is Voltage-dependent N-type calcium channel subunit alpha-1B (Homo sapiens) (UniProt Q00975). As to the kind of experiment: Binding affinity to Cav2.2 (unknown origin) at 10 uM. An outline of the steps: as §1
Data set [4] can be described thus: Total plasma clearance in rat at 1 mg/kg, iv. Type of data set: ADME, organism-based. An outline of the steps: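 Rat pharmacokinetics: iv dose 1 mg/kg; po dose 1 or 2 mg/kg depending on compound. AUC taken over 0–8 h. Unbound parameters calculated using plasma free fraction.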
The subject of data set [5] is Rattus norvegicus. As to the kind of experiment: Antiallodynic activity in po dosed sciatic nerve ligation Sprague-Dawley rat model of neuropathic pain assessed as attenuation of mechanical allodynia induced by von Frey hair stimulation to the ipsilateral hind paw. In kind it is functional, organism-based. In a few lines: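 Rat neuropathic pain models dosed orally. Mechanical allodynia measured by von Frey stimulation of the injured ipsilateral paw, with a 15 g threshold taken as maximal possible effect and results expressed as %MPE. Vehicle 10% DMSO in PEG; n = 6 per group.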

For data set [6], the system named is Rattus norvegicus. Put plainly: Toxicity in chronic constriction injury Sprague-Dawley rat model of neuropathic pain assessed as overt impairments at 10 to 100 mg/kg, po. Type of data set: organism-based. To be noted: in vivo.
The subject of data set [7] is Liver microsome. Put plainly: Unbound intrinsic clearance in rat liver microsomes after 5 hrs by LC-MS/MS analysis. Type of data set: ADME. An outline of the steps:
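Microsomal stability run in an automated high-throughput plate format. Intrinsic clearance corrected for nonspecific microsomal binding using measured unbound fraction (fu,mic), reported as unbound Clint in L/h/kg.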
In general terms: Liver microsomes are vesicles of endoplasmic reticulum, rich in cytochrome P450 enzymes.

For data set [8], the species on record is Rattus norvegicus. Put plainly: Cardiotoxicity in rat assessed as increase in mean arterial pressure. In kind it is toxicity, organism-based, Artery. The note with it: in vivo.
Data set [9] deals with T1, Nuclear receptor subfamily 1 group I member 2 (Homo sapiens, UniProt O75469).
T1 sequence (O75469 whole entry): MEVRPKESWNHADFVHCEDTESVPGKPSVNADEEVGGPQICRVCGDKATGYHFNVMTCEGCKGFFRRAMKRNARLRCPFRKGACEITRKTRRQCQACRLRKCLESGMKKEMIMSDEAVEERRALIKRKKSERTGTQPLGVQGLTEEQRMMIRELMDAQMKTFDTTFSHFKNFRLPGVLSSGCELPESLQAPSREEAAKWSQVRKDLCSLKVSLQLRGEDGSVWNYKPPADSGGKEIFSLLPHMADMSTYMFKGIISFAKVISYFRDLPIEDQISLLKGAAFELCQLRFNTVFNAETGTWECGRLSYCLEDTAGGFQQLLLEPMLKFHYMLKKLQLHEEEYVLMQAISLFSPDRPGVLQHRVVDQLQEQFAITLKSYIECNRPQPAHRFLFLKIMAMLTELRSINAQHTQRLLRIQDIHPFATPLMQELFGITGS
As to the kind of experiment: Activation of human PXR. In kind it is ADME. To be noted: human.

Sodium channel protein type 9 subunit alpha (Homo sapiens), sequence (Q15858 whole entry, looked up): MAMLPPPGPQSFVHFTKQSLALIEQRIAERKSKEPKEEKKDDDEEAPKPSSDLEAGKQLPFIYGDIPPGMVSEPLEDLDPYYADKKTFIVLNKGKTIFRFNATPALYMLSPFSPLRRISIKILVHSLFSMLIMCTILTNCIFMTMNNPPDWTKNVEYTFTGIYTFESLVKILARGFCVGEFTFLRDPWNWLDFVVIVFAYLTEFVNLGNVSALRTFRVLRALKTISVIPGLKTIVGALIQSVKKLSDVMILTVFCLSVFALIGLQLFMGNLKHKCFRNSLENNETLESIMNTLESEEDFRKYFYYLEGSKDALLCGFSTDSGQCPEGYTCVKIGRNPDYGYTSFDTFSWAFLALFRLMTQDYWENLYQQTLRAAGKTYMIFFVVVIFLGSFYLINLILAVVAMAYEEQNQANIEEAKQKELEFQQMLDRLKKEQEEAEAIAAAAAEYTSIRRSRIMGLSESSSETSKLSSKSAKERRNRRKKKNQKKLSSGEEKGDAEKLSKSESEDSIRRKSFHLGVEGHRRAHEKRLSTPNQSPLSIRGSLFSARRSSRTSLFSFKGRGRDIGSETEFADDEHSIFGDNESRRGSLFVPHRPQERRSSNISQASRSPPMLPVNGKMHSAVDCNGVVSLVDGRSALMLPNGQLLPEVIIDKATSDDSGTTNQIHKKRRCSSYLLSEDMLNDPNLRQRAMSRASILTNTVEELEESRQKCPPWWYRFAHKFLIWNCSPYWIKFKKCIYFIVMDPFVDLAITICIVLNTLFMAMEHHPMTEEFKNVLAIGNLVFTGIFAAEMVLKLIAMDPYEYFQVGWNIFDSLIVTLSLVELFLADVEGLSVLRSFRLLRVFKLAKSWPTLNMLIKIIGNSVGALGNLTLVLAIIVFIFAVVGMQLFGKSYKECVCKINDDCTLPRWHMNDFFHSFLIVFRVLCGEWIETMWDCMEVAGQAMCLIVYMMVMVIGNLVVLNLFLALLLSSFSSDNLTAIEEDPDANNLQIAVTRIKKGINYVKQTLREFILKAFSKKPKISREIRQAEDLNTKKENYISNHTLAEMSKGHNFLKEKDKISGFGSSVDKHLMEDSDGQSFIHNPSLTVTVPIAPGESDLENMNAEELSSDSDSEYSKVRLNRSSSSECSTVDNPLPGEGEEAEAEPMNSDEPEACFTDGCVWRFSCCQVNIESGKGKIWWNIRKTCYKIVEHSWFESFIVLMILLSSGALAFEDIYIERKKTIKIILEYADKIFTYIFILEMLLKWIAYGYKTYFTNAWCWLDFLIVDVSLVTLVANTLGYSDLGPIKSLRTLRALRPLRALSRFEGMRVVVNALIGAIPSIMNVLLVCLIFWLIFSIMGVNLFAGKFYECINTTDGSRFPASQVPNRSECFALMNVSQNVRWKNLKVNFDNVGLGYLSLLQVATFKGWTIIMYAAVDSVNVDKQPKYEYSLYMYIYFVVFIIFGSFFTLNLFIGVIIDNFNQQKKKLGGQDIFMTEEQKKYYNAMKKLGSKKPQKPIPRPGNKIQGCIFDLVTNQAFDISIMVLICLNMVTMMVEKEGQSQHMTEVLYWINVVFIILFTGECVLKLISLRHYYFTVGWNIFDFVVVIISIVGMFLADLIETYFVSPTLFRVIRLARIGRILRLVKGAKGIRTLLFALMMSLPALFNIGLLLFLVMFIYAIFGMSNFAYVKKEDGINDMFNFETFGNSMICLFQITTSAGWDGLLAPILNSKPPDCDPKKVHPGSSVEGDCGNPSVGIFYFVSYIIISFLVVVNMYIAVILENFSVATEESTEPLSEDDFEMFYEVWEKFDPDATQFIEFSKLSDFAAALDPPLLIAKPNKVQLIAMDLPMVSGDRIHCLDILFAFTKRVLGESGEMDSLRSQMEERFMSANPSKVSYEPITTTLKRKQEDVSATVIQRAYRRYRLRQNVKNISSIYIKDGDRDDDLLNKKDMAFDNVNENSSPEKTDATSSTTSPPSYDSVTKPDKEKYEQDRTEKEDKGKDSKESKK
Voltage-dependent N-type calcium channel subunit alpha-1B (Homo sapiens), sequence (Q00975 whole entry, looked up): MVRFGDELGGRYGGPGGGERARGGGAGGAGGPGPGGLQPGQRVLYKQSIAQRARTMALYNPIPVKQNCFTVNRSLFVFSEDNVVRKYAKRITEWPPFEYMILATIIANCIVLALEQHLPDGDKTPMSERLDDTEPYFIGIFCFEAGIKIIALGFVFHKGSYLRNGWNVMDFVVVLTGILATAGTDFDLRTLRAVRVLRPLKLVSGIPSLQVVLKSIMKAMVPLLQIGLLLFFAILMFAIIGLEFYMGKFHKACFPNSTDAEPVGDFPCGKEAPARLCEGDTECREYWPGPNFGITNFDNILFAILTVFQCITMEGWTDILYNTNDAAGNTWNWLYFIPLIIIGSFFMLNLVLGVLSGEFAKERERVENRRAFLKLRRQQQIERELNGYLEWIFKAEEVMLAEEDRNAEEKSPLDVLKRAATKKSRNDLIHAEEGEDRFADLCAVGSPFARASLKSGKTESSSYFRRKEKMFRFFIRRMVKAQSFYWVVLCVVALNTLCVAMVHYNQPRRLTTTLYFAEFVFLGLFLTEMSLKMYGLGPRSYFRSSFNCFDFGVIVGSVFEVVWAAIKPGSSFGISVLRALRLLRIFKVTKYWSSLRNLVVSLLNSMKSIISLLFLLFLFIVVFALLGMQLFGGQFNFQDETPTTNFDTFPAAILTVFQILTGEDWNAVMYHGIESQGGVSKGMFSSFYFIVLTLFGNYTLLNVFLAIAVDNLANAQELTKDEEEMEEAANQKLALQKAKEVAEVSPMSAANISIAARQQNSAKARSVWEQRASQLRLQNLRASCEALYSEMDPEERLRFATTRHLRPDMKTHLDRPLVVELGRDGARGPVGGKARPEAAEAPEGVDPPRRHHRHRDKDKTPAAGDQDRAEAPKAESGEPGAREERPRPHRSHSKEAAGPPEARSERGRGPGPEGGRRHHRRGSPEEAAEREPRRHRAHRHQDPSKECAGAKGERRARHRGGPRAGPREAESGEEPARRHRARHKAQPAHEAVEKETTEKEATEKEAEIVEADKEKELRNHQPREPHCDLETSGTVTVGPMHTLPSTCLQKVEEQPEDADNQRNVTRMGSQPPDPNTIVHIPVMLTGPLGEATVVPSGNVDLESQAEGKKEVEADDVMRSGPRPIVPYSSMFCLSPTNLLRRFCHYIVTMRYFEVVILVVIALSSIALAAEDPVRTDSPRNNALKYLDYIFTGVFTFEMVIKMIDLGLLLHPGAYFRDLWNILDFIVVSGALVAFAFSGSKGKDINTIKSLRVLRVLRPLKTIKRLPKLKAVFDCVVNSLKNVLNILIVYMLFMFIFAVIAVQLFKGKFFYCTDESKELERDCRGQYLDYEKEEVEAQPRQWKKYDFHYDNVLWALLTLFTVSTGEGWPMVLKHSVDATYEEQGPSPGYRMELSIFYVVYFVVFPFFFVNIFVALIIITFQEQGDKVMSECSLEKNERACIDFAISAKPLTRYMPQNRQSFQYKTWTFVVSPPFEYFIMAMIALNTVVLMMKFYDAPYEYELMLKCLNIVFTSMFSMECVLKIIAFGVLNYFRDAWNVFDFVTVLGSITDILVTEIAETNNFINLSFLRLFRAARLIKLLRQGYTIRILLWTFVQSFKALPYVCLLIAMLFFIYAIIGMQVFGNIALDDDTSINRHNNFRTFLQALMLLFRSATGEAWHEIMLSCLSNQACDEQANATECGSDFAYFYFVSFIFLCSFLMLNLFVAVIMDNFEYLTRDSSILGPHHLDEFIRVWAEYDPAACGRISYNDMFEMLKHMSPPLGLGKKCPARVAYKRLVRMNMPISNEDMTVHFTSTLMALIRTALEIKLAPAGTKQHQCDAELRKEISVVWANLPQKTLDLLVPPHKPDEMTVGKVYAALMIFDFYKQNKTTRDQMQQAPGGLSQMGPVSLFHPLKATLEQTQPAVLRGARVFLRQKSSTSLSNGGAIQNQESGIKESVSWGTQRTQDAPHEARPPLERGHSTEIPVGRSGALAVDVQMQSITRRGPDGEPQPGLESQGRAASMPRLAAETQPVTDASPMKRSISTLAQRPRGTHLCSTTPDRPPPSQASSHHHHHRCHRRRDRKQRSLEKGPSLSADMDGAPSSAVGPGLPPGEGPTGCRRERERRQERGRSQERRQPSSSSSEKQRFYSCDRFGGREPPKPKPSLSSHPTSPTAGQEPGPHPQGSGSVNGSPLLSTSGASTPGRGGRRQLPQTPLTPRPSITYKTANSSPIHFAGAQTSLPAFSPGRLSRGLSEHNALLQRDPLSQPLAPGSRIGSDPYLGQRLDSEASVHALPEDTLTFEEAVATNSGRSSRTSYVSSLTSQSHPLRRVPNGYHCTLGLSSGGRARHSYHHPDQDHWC

On to `C[C@]1(O)C[C@](c2cc(C(F)(F)F)ccn2)([C@H](O)c2ccccn2)C1` (mixture of isomers), for which the Activity in data set [1] was below 50%; in [2], below 50%; in data set [3] it was below 50%; in [5], “Dose-dependent effect”; in data set [6], “Non-toxic”; in data set [8], “Non-toxic”. Moreover, the Activity entry in data set [9] is recorded as “Not Active”. This compound also showed a clearance in data set [4] of 26.7 mL/min/kg. For the same compound, the EC50 in data set [5] amounted to 11 µmol. In data set [7], this compound came in with a CL free of 100 mL/min/kg.
